Converted amounts (≈) assume the structure as drawn. The source made the active and inactive calls. No cut-off for these calls is given here.
Columns and labels:
[1] = system: Mycobacterium tuberculosis; test: Antibacterial activity against Mycobacterium tuberculosis H37Rv after 7 days by microplate alamar blue assay method; assay type: functional; details: 168 h
In short: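 Mtb H37Rv inoculum taken from fresh LJ medium, resuspended in 7H9-S (7H9, 0.1% casitone, 0.5% glycerol, OADC), adjusted to McFarland No. 1 and diluted 1:20. Two-fold serial drug dilutions in 7H9-S, with growth and sterile controls. Incubated 7 days at 37 °C, alamar blue added, reincubated overnight. MIC taken as lowest concentration preventing the blue-to-pink colour change.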

[2] = molecular target: DNA gyrase subunit A/DNA gyrase subunit B (Mycobacterium tuberculosis (strain ATCC 25618 / H37Rv), UniProt P9WG45+P9WG47); test: Inhibition of Mycobacterium tuberculosis DNA gyrase supercoiling activity using relaxed pBR322 substrate incubated for 30 mins by ethidium bromide staining method
Sequence of DNA gyrase subunit A/DNA gyrase subunit B (P9WG45 whole entry): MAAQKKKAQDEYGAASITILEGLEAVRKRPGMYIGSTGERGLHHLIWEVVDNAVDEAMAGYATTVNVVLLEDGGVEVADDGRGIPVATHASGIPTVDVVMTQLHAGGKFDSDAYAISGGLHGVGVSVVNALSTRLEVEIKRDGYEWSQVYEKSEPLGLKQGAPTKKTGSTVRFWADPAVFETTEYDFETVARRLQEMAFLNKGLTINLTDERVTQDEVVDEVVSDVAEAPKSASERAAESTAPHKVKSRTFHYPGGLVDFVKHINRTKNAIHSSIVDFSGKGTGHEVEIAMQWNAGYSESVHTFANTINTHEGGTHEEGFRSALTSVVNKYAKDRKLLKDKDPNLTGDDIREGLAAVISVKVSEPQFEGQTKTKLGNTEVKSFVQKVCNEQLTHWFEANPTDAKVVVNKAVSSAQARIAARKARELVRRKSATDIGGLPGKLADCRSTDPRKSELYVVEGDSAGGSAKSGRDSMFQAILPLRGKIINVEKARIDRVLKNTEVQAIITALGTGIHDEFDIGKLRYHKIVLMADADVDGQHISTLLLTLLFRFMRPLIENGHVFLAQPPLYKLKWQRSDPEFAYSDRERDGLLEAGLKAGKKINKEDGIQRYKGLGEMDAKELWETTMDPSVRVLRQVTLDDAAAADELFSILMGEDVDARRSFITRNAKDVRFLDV
Sequence of DNA gyrase subunit A/DNA gyrase subunit B (P9WG47 whole entry): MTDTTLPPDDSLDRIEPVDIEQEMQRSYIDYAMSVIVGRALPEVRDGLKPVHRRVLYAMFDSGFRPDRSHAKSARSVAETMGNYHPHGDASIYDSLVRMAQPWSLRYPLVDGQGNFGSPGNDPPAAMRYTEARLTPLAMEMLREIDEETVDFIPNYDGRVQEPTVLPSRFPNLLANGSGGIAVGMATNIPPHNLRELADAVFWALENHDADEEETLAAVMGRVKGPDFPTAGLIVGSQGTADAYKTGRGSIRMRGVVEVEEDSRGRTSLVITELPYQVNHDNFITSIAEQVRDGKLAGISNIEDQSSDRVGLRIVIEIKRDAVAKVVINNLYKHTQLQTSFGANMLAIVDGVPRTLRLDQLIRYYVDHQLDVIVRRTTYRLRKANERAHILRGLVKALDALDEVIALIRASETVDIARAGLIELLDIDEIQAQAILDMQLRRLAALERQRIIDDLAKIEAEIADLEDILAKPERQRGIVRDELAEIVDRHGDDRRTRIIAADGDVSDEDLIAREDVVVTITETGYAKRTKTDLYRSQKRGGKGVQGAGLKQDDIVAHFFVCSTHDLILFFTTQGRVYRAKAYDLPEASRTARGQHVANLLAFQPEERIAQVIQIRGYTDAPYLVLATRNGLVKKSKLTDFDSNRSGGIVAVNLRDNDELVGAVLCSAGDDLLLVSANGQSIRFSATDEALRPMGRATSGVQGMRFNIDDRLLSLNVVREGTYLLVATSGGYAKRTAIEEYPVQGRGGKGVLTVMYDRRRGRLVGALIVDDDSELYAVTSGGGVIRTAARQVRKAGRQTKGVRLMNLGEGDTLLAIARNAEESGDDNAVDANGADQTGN

DNA gyrase subunit B = DNA gyrase subunit B (Mycobacterium smegmatis, UniProt P0C559); test: Inhibition of 6-His-tagged Mycobacterium smegmatis GyrB expressed in Escherichia coli BL21 (DE3) pLysS cells incubated for 100 mins in presence of ATP by malachite green dye based ATP assay; set-up: species or system Mycolicibacterium smegmatis
Sequence of DNA gyrase subunit B (P0C559 whole entry): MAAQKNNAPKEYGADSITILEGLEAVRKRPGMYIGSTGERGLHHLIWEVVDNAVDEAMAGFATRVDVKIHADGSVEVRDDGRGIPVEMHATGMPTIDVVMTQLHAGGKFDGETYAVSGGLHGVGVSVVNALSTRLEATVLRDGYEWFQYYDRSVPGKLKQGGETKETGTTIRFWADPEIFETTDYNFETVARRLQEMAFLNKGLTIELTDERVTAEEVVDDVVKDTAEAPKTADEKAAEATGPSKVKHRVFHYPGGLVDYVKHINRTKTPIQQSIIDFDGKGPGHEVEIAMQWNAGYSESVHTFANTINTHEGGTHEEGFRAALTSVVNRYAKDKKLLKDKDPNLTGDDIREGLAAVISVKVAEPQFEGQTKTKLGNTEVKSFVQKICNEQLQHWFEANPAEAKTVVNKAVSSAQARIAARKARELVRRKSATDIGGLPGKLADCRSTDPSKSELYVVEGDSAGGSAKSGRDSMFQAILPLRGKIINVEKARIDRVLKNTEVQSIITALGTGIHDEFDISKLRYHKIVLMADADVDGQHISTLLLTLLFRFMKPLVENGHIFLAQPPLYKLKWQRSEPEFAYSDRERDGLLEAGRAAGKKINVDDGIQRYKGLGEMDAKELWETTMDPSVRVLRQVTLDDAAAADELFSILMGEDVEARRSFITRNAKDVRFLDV

[3] = Cytotoxicity against mouse RAW264.7 cells assessed as inhibition of cell viability at 100 uM after 48 hrs by MTT assay; assay type: cell-based; details: read-out: INH
In short: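 RAW 264.7 mouse macrophages, 5 × 10^5 cells per well, exposed to compounds at 37 °C, 5% CO2 for 48 h. MTT added about 4 h before the end, then supernatant removed and DMSO added. Absorbance read at 560 nm against blank, triplicate wells per concentration, result expressed as % inhibition.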

[4] = molecular target: DNA gyrase subunit B (Escherichia coli) (UniProt P0AES6); test: Inhibition of Escherichia coli GyrB at 50 uM
[5] = molecular target: DNA gyrase subunit B (Mycobacterium smegmatis) (UniProt P0C559); details: Mycolicibacterium smegmatis
Sequence of DNA gyrase subunit B (Mycobacterium smegmatis) (P0C559 2-675 limits assumed): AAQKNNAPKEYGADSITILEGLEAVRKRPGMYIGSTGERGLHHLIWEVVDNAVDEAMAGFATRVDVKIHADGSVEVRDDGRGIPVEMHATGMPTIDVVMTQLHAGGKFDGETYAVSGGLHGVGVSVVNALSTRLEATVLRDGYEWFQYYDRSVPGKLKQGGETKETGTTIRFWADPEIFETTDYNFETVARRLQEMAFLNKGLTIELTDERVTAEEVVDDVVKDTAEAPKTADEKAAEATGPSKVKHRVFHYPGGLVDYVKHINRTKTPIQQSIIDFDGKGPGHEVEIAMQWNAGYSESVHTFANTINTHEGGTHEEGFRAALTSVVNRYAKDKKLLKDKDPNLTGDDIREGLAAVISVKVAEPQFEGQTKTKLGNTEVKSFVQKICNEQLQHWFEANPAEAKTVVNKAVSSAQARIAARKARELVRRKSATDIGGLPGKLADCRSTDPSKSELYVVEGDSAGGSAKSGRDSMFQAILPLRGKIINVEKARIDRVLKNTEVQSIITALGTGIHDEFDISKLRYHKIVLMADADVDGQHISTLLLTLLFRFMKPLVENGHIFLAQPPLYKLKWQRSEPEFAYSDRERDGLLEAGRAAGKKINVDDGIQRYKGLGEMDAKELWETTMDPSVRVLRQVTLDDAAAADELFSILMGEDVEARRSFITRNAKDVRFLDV

[6] = molecular target: DNA gyrase subunit B (Staphylococcus aureus) (UniProt P0A0K8); test: Inhibition of Staphylococcus aureus GyrB at 50 uM
Sequence of DNA gyrase subunit B (Staphylococcus aureus) (P0A0K8 2-644 limits assumed): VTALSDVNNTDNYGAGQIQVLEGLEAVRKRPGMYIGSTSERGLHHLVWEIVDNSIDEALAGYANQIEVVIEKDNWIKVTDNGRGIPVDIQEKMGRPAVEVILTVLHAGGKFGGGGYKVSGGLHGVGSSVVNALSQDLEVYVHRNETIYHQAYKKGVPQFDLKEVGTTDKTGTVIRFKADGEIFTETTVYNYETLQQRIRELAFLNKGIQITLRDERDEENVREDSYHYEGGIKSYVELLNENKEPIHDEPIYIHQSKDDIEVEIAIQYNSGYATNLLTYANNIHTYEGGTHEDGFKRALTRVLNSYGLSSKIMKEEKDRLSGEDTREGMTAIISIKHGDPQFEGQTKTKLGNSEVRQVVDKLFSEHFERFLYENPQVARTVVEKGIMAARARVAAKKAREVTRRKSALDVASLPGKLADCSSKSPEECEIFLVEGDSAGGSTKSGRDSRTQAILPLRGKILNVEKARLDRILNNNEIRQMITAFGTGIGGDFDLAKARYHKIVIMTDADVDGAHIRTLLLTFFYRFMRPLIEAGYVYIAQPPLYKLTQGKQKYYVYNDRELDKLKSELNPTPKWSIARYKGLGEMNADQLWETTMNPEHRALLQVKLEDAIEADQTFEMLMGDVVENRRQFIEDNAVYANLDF

SMILES | MIC [1] [µM] | IC50 [2] [µM] | IC50 (DNA gyrase subunit B) [µM] | cytotoxicity at 48 h, 100 µM [3] [%] | inhibition [4] | ΔTm [5] [°C] | inhibition [6]
CCOC(=O)c1sc(-c2ccccc2)nc1N1CCC(NCc2ccc(F)cc2)CC1 | 28.4 (≈ 12.5 µg/mL) | – | – | – | – | – | –
CCOC(=O)c1cc2cc(N3CCN(C(=O)CC4CCCCC4)CC3)ccc2o1 | 38.4 (≈ 15.3 µg/mL) | 25.2 | 36.3 | 31.4 | – | – | –
CCOC(=O)c1cc2cc(N3CCN(C(=O)Cc4c(F)cc(F)cc4F)CC3)ccc2o1 | 17.1 (≈ 7.61 µg/mL) | 6.1 | 12.4 | 14 | – | – | –
CCOC(=O)c1cc2cc(N3CCN(C(=O)Cc4ccc(Cl)cc4)CC3)ccc2o1 | 20.2 (≈ 8.63 µg/mL) | 8.9 | 14.5 | 29.2 | – | – | –
CCOC(=O)c1cc2cc(N3CCN(C(=O)Cc4ccccc4)CC3)ccc2o1 | 12.3 (≈ 4.84 µg/mL) | 6.81 | 9.2 | 15.1 | – | – | –
CCOC(=O)c1cc2cc(N3CCN(C(=O)Cc4ccc(OC)cc4)CC3)ccc2o1 | 18.2 (≈ 7.68 µg/mL) | 7.4 | 10.2 | 7.39 | – | – | –
CCOC(=O)c1cc2cc(N3CCN(C(=O)C4Cc5ccccc5N4)CC3)ccc2o1 (stereo unspecified) | 9.23 (≈ 3.87 µg/mL) | 0.84 | 3.89 | 29.8 | – | – | –
CCOC(=O)c1cc2cc(N3CCN(C(=O)c4ccco4)CC3)ccc2o1 | 43.6 (≈ 16.1 µg/mL) | 24.4 | 37.3 | 17 | – | – | –
CCOC(=O)c1cc2cc(N3CCN(C(=O)c4c(Cl)cccc4Cl)CC3)ccc2o1 | 10 (≈ 4.49 µg/mL) | 3.1 | 10.7 | 6.98 | – | – | –
CCOC(=O)c1cc2cc(N3CCN(C(=O)COc4ccccc4)CC3)ccc2o1 | 9.35 (≈ 3.82 µg/mL) | 1.14 | 3.97 | 7.65 | – | – | –
CCOC(=O)c1cc2cc(N3CCN(C(=O)c4ncccc4C(F)(F)F)CC3)ccc2o1 | 26.7 (≈ 11.9 µg/mL) | 7.81 | 23.4 | 14 | – | – | –
CCOC(=O)c1cc2cc(N3CCN(C(=O)c4ccc(C(F)(F)F)cc4)CC3)ccc2o1 | 54 (≈ 24.1 µg/mL) | 45.1 | 52.1 | 3.5 | – | – | –
CCOC(=O)c1cc2cc(N3CCN(C(=O)c4cccc(OC)c4)CC3)ccc2o1 | 9.67 (≈ 3.95 µg/mL) | 2.52 | 5.01 | 15.3 | – | – | –
CCOC(=O)c1cc2cc(N3CCN(C(=O)c4ccccc4OC(F)(F)F)CC3)ccc2o1 | 30.2 (≈ 14 µg/mL) | 15.6 | 29.2 | 27 | – | – | –
NNC(=O)c1ccncc1 [ISONIAZID] | 0.66 (≈ 0.0905 µg/mL) | – | – | – | – | – | –
CC[C@@H](CO)NCCN[C@@H](CC)CO [ETHAMBUTOL] | 9.84 (≈ 2.01 µg/mL) | – | – | – | – | – | –

SMILES | MIC [1] [µM] | IC50 [2] [µM] | IC50 (DNA gyrase subunit B) [µM] | cytotoxicity at 48 h, 100 µM [3] [%] | inhibition [4] | ΔTm [5] [°C] | inhibition [6]
CO[C@@H]1[C@@H](OC(N)=O)[C@@H](O)[C@H](Oc2ccc3c(O)c(NC(=O)c4ccc(O)c(CC=C(C)C)c4)c(=O)oc3c2C)OC1(C)C [NOVOBIOCIN] | > 200 | – | – | 19.4 | – | – | –
COc1c(N2C[C@@H]3CCCN[C@@H]3C2)c(F)cc2c(=O)c(C(=O)O)cn(C3CC3)c12 [MOXIFLOXACIN] | 8.6 (≈ 3.45 µg/mL) | – | > 50 | – | – | – | –
CCOC(=O)c1cc2cc(N3CCN(C(=O)c4ccc(C5CCOCC5)cc4)CC3)ccc2o1 | 9.8 (≈ 4.53 µg/mL) | 0.91 | 6.7 | 6.75 | – | – | –
CC1COc2c(N3CCN(C)CC3)c(F)cc3c(=O)c(C(=O)O)cn1c23 (stereo unspecified) [OFLOXACIN] | 2.16 (≈ 0.781 µg/mL) | – | – | – | – | – | –
CCOC(=O)c1cc2cc(N3CCN(C(=O)c4cccc5ccccc45)CC3)ccc2o1 | 13.2 (≈ 5.64 µg/mL) | 3.6 | 9.08 | 3.64 | – | – | –
CCOC(=O)c1cc2cc(N3CCN(C(=O)c4c(F)cc(OC)cc4F)CC3)ccc2o1 | 25.4 (≈ 11.3 µg/mL) | 9.8 | 24.2 | 7.03 | – | – | –
CCOC(=O)c1cc2cc(N3CCN(C(=O)Cc4ccc(Br)cc4)CC3)ccc2o1 | 19.8 (≈ 9.33 µg/mL) | 5.2 | 16.6 | 53 | – | – | –
CCOC(=O)c1cc2cc(N3CCN(C(=O)c4ccccc4C(F)(F)F)CC3)ccc2o1 | 38.4 (≈ 17.2 µg/mL) | 26.3 | 36.9 | 14 | – | – | –
CCOC(=O)c1cc2cc(N3CCN(C(=O)c4c(F)cccc4F)CC3)ccc2o1 | 11.6 (≈ 4.81 µg/mL) | 2.9 | 6.21 | 7.54 | – | – | –
CCOC(=O)c1cc2cc(N3CCN(C(=O)c4cccnc4Cl)CC3)ccc2o1 | 11 (≈ 4.54 µg/mL) | 1.5 | 7.94 | 7.55 | – | – | –
CCOC(=O)c1cc2cc(N3CCN(C(=O)C4CCN(C(=O)OC(C)(C)C)CC4)CC3)ccc2o1 | 9.18 (≈ 4.46 µg/mL) | 0.81 | 3.2 | 3.21 | inactive | 2.7 | inactive
CCOC(=O)c1cc2cc(N3CCN(C(=O)Cc4ccc(F)cc4)CC3)ccc2o1 | 40.2 (≈ 16.5 µg/mL) | 26.9 | 38.4 | 30.4 | – | – | –
CCOC(=O)c1cc2cc(N3CCN(C(=O)CCc4ccc(F)cc4)CC3)ccc2o1 | 9.57 (≈ 4.06 µg/mL) | 3.13 | 6.14 | 14.7 | – | – | –
CCOC(=O)c1cc2cc(N3CCN(C(=O)c4nccnc4Cl)CC3)ccc2o1 | 13.9 (≈ 5.77 µg/mL) | 3.12 | 12.7 | 30.1 | – | – | –
CCOC(=O)c1cc2cc(N3CCN(C(=O)CC(C)C)CC3)ccc2o1 | 32.1 (≈ 11.5 µg/mL) | 29.1 | 41.1 | 8.71 | – | – | –

From ChEMBL document CHEMBL3352198, “Design, synthesis, biological evaluation of substituted benzofurans as DNA gyraseB inhibitors of Mycobacterium tuberculosis” (Bioorg Med Chem, 2014)
